Drawing on PubChem BioAssay, this text covers GFP response vs DMSO, GFP response relative to DMSO and GFP response, % of DMSO for 16 compounds.

Calls of active or inactive are those of the source.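 The calls were made as follows, unless noted: active = GFP response above 150% of the DMSO level; inconclusive = fewer than 70 events counted for a yeast strain; inactive = the rest.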

Test [1] in a line: hit retest on RPL19A-GFP reporter strain – cell-based, S. cerevisiae, flow cytometry, cherry picks, mother/daughter gates, confirmation (AID 2270;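 active = GFP response below 50% of the DMSO control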). The conditions noted are these: 3 h, at 10 µM, stronger effect = lower value, 100 = same GFP as DMSO wells. A general note: A flow cytometer gives signals particle by particle.
Test [2] is described as follows: yeast TOR pathway reporter LAP4-GFP change – cell-based, cherry picks, flow cytometry, mother/daughter gates, confirmation (AID 2271;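 active = GFP response above 150% of the DMSO control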;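 also: ratio of sample to DMSO plate mean so 100% equals DMSO level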). The conditions noted are these: S. cerevisiae LAP4-GFP strain, 3 h, at 10 µM, stronger effect = higher value, 100 means same as DMSO control. The method in brief:
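Material: Alexa 633-stained baker's yeast GFP-fusion strain; Compound dosing: single test-compound dose, 10 µM final; Incubation: 30 °C, 3 h compound incubation, rotating; Detection: HT flow cytometry, GFP fluorescence channel; Control set: positive rapamycin (400 ng/mL), negative DMSO.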

Test [3] in a line: TOR pathway reporter MEP2-GFP, retest of hits – S. cerevisiae, flow cytometry GFP, cherry picks, confirmation (AID 2272;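 active = GFP response above 150% of the DMSO control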;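 also: ratio of well signal to plate DMSO mean so 100% equals DMSO level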). The conditions noted are these: S. cerevisiae MEP2-GFP strain, 3 h, at 10 µM, stronger effect = higher value.
Test [4] in a line: yeast AGP1-GFP fluorescence change, single-dose – cell-based, flow cytometry, S. cerevisiae, cherry picks, confirmation (AID 2273).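 Also: median GFP channel fluorescence over the whole cell population gate.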 The conditions noted are these: S. cerevisiae AGP1-GFP strain, 3 h, at 10 µM.
The nature of test [5]: TOR pathway CIT2 reporter hit retest – S. cerevisiae, GFP fusion, cherry picks, mother/daughter gates, confirmation (AID 2274). The conditions noted are these: S. cerevisiae CIT2-GFP strain, flow cytometry, 3 h, at 10 µM, stronger effect = higher value.
Setting [6] is: measured here: daughter cell gate.
[7] abbreviates: measured here: mother cell gate.
[8] abbreviates: measured here: daughter cell gate response.
Setting [9] is: measured here: mother cell gate response.

For the compound `CCCOc1ccc(C(=O)NNC(=S)NC(=O)c2ccco2)cc1`, the GFP response vs DMSO in test [1] was 124% (inactive); in test [1] (setting [6]) it was 111%; in test [1] (setting [7]) it was 110%; in test [3], 137% (inactive). The values for the GFP response relative to DMSO in test [2], in test [2] (setting [8]) and in test [2] (setting [9]) were 175% (active), 148% and 167%, respectively. Moreover, the GFP response, % of DMSO in test [4] is 131% (inactive); in test [5], 134% (inactive); in test [5] (setting [6]), 132%; in test [5] (setting [7]), 121%.

For the compound `O=C1CC(Sc2nnnn2C2CCCCC2)C(=O)N1c1ccccc1` (stereo unspecified), the GFP response vs DMSO is 94.3% (inactive) in test [1], 95.5% in test [1] (setting [6]), 94.8% in test [1] (setting [7]) and 97.5% (inactive) in test [3]. For the same compound, the GFP response relative to DMSO in test [2] was 107% (inactive); in test [2] (setting [8]) it was 104%; in test [2] (setting [9]), 107%. For the same compound, the GFP response, % of DMSO in test [4] was 99.3% (inactive); in test [5], 95% (inactive); in test [5] (setting [6]), 94.6%; in test [5] (setting [7]), 93.3%.

On to `CCN(CC)C(=O)c1ccc(-c2cccs2)s1`, for which the GFP response vs DMSO is 95.4% (inactive) in test [1], 94.6% in test [1] (setting [6]), 96.4% in test [1] (setting [7]) and 94.1% (inactive) in test [3]. Also, the figures for the GFP response relative to DMSO in test [2], in test [2] (setting [8]) and in test [2] (setting [9]) were 107% (inactive), 106% and 108%, respectively. Further, the GFP response, % of DMSO in test [4] is 99.9% (inactive); in test [5], 98.3% (inactive); in test [5] (setting [6]), 97.2%; in test [5] (setting [7]), 97.3%.

With `Cc1ccc(N2C(=O)c3ccccc3NC2c2ccccc2O)cc1` (stereo unspecified), the GFP response vs DMSO in test [1] is 97.2% (inactive); in test [1] (setting [6]), 98.1%; in test [1] (setting [7]), 98.4%; in test [3], 109% (inactive). Also, the GFP response relative to DMSO in test [2] was 97.9% (inactive); in test [2] (setting [8]), 96%; in test [2] (setting [9]), 96.1%. In addition, the GFP response, % of DMSO in test [4] is 96.6% (inactive); in test [5] it was 103% (inactive); in test [5] (setting [6]), 105%; in test [5] (setting [7]), 103%.

As for `O=C(CSc1ccc(Cl)cc1)Nc1cccc(-c2nc3ccccc3[nH]2)c1`, the GFP response vs DMSO is 97.8% (inactive) in test [1], 98% in test [1] (setting [6]), 97.8% in test [1] (setting [7]) and 99.5% (inactive) in test [3]. The results for the GFP response relative to DMSO in test [2], in test [2] (setting [8]) and in test [2] (setting [9]) were 101% (inactive), 97.9% and 101%, respectively. The GFP response, % of DMSO in test [4] was 98% (inactive); in test [5], 96.4% (inactive); in test [5] (setting [6]) it was 96.4%; in test [5] (setting [7]), 95.6%.

With `Cc1cc(C)n2nc(C(=O)NC(c3ccccc3)c3ccccc3)nc2n1`, the GFP response vs DMSO was 98.6% (inactive) in test [1], 99.9% in test [1] (setting [6]), 98.2% in test [1] (setting [7]) and 98.8% (inactive) in test [3]. For the same compound, the GFP response relative to DMSO in test [2] was 98.6% (inactive); in test [2] (setting [8]), 99.7%; in test [2] (setting [9]), 99.2%. Also, the GFP response, % of DMSO in test [4] was 104% (inactive); in test [5] it was 111% (inactive); in test [5] (setting [6]), 110%; in test [5] (setting [7]), 112%.

In the case of `Cc1cccc(/C(N)=N/OC(=O)C23CC4CC(CC(C4)C2)C3)c1`, the GFP response vs DMSO in test [1] was 102% (inactive); in test [1] (setting [6]) it was 101%; in test [1] (setting [7]) it was 101%; in test [3], 108% (inactive). Also, the GFP response relative to DMSO in test [2] was 113% (inactive); in test [2] (setting [8]), 108%; in test [2] (setting [9]) it was 119%. Also, the GFP response, % of DMSO in test [4] was 85% (inactive); in test [5] it was 123% (inactive); in test [5] (setting [6]), 111%; in test [5] (setting [7]), 127%.

Regarding `COc1ccc(S(=O)(=O)N2CCC(O)(c3ccc(Cl)cc3)CC2)cc1`, the GFP response vs DMSO in test [1] is 101% (inactive); in test [1] (setting [6]) it was 99.6%; in test [1] (setting [7]), 101%; in test [3], 105% (inactive). Also, the GFP response relative to DMSO in test [2] was 97.9% (inactive); in test [2] (setting [8]), 97.6%; in test [2] (setting [9]), 97.2%. Moreover, the GFP response, % of DMSO in test [4] was 91.9% (inactive); in test [5], 107% (inactive); in test [5] (setting [6]) it was 106%; in test [5] (setting [7]), 104%.

Regarding `COCC(=O)Nc1cc([N+](=O)[O-])ccc1C`, the GFP response vs DMSO was 99.5% (inactive) in test [1], 101% in test [1] (setting [6]), 99.8% in test [1] (setting [7]) and 102% (inactive) in test [3]. The GFP response relative to DMSO in test [2] was 101% (inactive); in test [2] (setting [8]), 99.3%; in test [2] (setting [9]) it was 99.5%. The GFP response, % of DMSO is 98.4% (inactive) in test [4], 99.3% (inactive) in test [5], 100% in test [5] (setting [6]) and 98% in test [5] (setting [7]).

As for `CCCc1nn(-c2ccccc2)c2c1C(c1cccs1)C(C#N)=C(N)O2` (stereo unspecified), the GFP response vs DMSO in test [1] was 101% (inactive); in test [1] (setting [6]), 100%; in test [1] (setting [7]) it was 102%; in test [3], 95.7% (inactive). For the same compound, the GFP response relative to DMSO in test [2] was 90.2% (inactive); in test [2] (setting [8]), 92.5%; in test [2] (setting [9]), 95.2%. For the same compound, the GFP response, % of DMSO in test [4] was 95.9% (inactive); in test [5], 102% (inactive); in test [5] (setting [6]) it was 98.1%; in test [5] (setting [7]), 102%.

On to `Cc1ccc(N2C(=O)C(Cl)=C(Nc3c(C)n(C)n(-c4ccccc4)c3=O)C2=O)cc1`, for which the GFP response vs DMSO in test [1] is 96.9% (inactive); in test [1] (setting [6]), 93.9%; in test [1] (setting [7]), 96.1%; in test [3], 101% (inactive). Also, the GFP response relative to DMSO in test [2] is 101% (inactive); in test [2] (setting [8]) it was 101%; in test [2] (setting [9]) it was 101%. Also, the GFP response, % of DMSO in test [4] is 105% (inactive); in test [5] it was 100% (inactive); in test [5] (setting [6]), 103%; in test [5] (setting [7]) it was 100%.

As for `COc1cc(/C=C2/C(=O)ON=C2c2ccccc2)ccc1O`, the GFP response vs DMSO was 105% (inactive) in test [1], 108% in test [1] (setting [6]), 100% in test [1] (setting [7]) and 121% (inactive) in test [3]. For the same compound, the GFP response relative to DMSO in test [2] is 105% (inactive); in test [2] (setting [8]), 108%; in test [2] (setting [9]) it was 102%. Further, the GFP response, % of DMSO is 107% (inactive) in test [4], 125% (inactive) in test [5], 132% in test [5] (setting [6]) and 112% in test [5] (setting [7]).

For `COc1ccc(C(=O)/C=C2/C(=O)Nc3ccccc32)cc1OC`, the GFP response vs DMSO in test [1] was 98.2% (inactive); in test [1] (setting [6]) it was 98.8%; in test [1] (setting [7]), 99.3%; in test [3], 99.5% (inactive). The GFP response relative to DMSO is 97.7% (inactive) in test [2], 96.5% in test [2] (setting [8]) and 97.5% in test [2] (setting [9]). Further, the GFP response, % of DMSO in test [4] is 97.5% (inactive); in test [5] it was 95% (inactive); in test [5] (setting [6]) it was 94.6%; in test [5] (setting [7]) it was 93.3%.

For `CCCCNc1c(-c2ccc(SC(C)CC)cc2)nc2ccccn12` (stereo unspecified), the GFP response vs DMSO in test [1] is 94.2% (inactive); in test [1] (setting [6]) it was 88.6%; in test [1] (setting [7]) it was 95.8%; in test [3] it was 109% (inactive). Moreover, the GFP response relative to DMSO in test [2] was 120% (inactive); in test [2] (setting [8]), 114%; in test [2] (setting [9]), 124%. For the same compound, the GFP response, % of DMSO in test [4] is 93.3% (inactive); in test [5] it was 92.6% (inactive); in test [5] (setting [6]), 89.9%; in test [5] (setting [7]), 91.4%.

For `COc1ccc(-c2ccc(CCC(=O)O)o2)cc1`, the GFP response vs DMSO in test [1] was 97% (inactive); in test [1] (setting [6]), 95.1%; in test [1] (setting [7]), 96.1%; in test [3], 102% (inactive). The GFP response relative to DMSO in test [2] was 126% (inactive); in test [2] (setting [8]), 122%; in test [2] (setting [9]), 126%. In addition, the GFP response, % of DMSO in test [4] was 86.3% (inactive); in test [5], 101% (inactive); in test [5] (setting [6]), 97.2%; in test [5] (setting [7]), 101%.

For the compound `N#C/C(=C/c1ccc(N2CCOCC2)o1)c1ccc(Br)cc1`, the GFP response vs DMSO in test [1] was 96.6% (inactive); in test [1] (setting [6]) it was 95.9%; in test [1] (setting [7]), 95%; in test [3], 114% (inactive). Besides, the GFP response relative to DMSO was 114% (inactive) in test [2], 114% in test [2] (setting [8]) and 115% in test [2] (setting [9]). Moreover, the GFP response, % of DMSO in test [4] was 95.5% (inactive); in test [5] it was 102% (inactive); in test [5] (setting [6]), 101%; in test [5] (setting [7]), 99.3%.
